The source made the active and inactive calls.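 The calls were made as follows, unless noted: active = GFP response above 150% of the DMSO level; inconclusive = fewer than 70 events counted for a yeast strain; inactive = the rest.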

The results in this text go back to PubChem BioAssay.

Assay [1] can be described thus: hit retest on RPL19A-GFP reporter strain – cell-based, S. cerevisiae, flow cytometry, cherry picks, mother/daughter gates, confirmation (AID 2270;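 active = GFP response below 50% of the DMSO control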). The note with it: 3 h, at 10 µM, stronger effect = lower value, 100 = same GFP as DMSO wells. (In general: A flow cytometer gives signals particle by particle.)
Assay [2] is described as follows: yeast TOR pathway reporter LAP4-GFP change – cell-based, cherry picks, flow cytometry, mother/daughter gates, confirmation (AID 2271;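 active = GFP response above 150% of the DMSO control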;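 also: ratio of sample to DMSO plate mean so 100% equals DMSO level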). The note with it: S. cerevisiae LAP4-GFP strain, 3 h, at 10 µM, stronger effect = higher value, 100 means same as DMSO control. In short, it runs like this:
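Measured by: GFP by flow cytometry. Test system: GFP-fusion yeast strain. Input: yeast cells seeded at OD600 of 0.2. Timing: 30 °C, 3 h compound incubation, rotating. Buffer or medium: synthetic complete medium for yeast. Benchmarks: DMSO-only negative wells, rapamycin 400 ng/mL positive wells. Compound: 10 µM single dose.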

Assay [3] is described as follows: TOR pathway reporter MEP2-GFP, retest of hits – S. cerevisiae, flow cytometry GFP, cherry picks, confirmation (AID 2272;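 active = GFP response above 150% of the DMSO control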;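 also: ratio of well signal to plate DMSO mean so 100% equals DMSO level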). Conditions: S. cerevisiae MEP2-GFP strain, 3 h, at 10 µM, stronger effect = higher value.
The nature of assay [4]: yeast AGP1-GFP fluorescence change, single-dose – cell-based, flow cytometry, S. cerevisiae, cherry picks, confirmation (AID 2273).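 Also: median GFP channel fluorescence over the whole cell population gate.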 The note with it: S. cerevisiae AGP1-GFP strain, 3 h, at 10 µM.
Assay [5] can be described thus: TOR pathway CIT2 reporter hit retest – S. cerevisiae, GFP fusion, cherry picks, mother/daughter gates, confirmation (AID 2274). Conditions: S. cerevisiae CIT2-GFP strain, flow cytometry, 3 h, at 10 µM, stronger effect = higher value.
[6] abbreviates: measured here: daughter cell gate.
The mark [7] stands for this setting: measured here: mother cell gate.
The mark [8] stands for this setting: measured here: daughter cell gate response.
Setting [9] is: measured here: mother cell gate response.

Turning to `COc1ccccc1-c1nnc(NC(=O)c2ccc(S(=O)(=O)N3CCCC3)cc2)o1`, the GFP response vs DMSO is 102% (inactive) in assay [1], 101% in assay [1] (setting [6]), 104% in assay [1] (setting [7]) and 102% (inactive) in assay [3]. The GFP response relative to DMSO in assay [2] is 96.2% (inactive); in assay [2] (setting [8]), 98.7%; in assay [2] (setting [9]) it was 97.2%. For the same molecule, the GFP response, % of DMSO is 98% (inactive) in assay [4], 107% (inactive) in assay [5], 105% in assay [5] (setting [6]) and 107% in assay [5] (setting [7]).
As to `c1ccc(CSc2ccc(-c3ccccn3)nn2)cc1`, the GFP response vs DMSO was 101% (inactive) in assay [1], 97.1% in assay [1] (setting [6]), 91.9% in assay [1] (setting [7]) and 114% (inactive) in assay [3]. Further, the GFP response relative to DMSO is 108% (inactive) in assay [2], 104% in assay [2] (setting [8]) and 106% in assay [2] (setting [9]). The GFP response, % of DMSO in assay [4] was 96.7% (inactive); in assay [5] it was 97.3% (inactive); in assay [5] (setting [6]), 97.4%; in assay [5] (setting [7]) it was 93.2%.
Regarding `O=C(CSCc1cccc(Br)c1)N=Nc1c(O)[nH]c2ccccc12`, the GFP response vs DMSO in assay [1] is 76.9% (inactive); in assay [1] (setting [6]) it was 67.8%; in assay [1] (setting [7]), 73%; in assay [3], 124% (inactive). Moreover, the values for the GFP response relative to DMSO in assay [2], in assay [2] (setting [8]) and in assay [2] (setting [9]) were 126% (inactive), 102% and 126%, respectively. The GFP response, % of DMSO is 137% (inactive) in assay [4], 130% (inactive) in assay [5], 110% in assay [5] (setting [6]) and 129% in assay [5] (setting [7]).
In the case of `Cc1nn(C(=O)c2ccco2)c(C)c1Sc1ccccc1`, the GFP response vs DMSO is 95.6% (inactive) in assay [1], 97% in assay [1] (setting [6]), 94.4% in assay [1] (setting [7]) and 101% (inactive) in assay [3]. Besides, the GFP response relative to DMSO is 97.7% (inactive) in assay [2], 99% in assay [2] (setting [8]) and 95.4% in assay [2] (setting [9]). For the same molecule, the GFP response, % of DMSO in assay [4] was 97% (inactive); in assay [5], 98.6% (inactive); in assay [5] (setting [6]) it was 99.3%; in assay [5] (setting [7]), 98.2%.
Regarding `CCn1c(=O)c(C(=O)NCc2ccc(OC)cc2)c(O)c2ccccc21`, the GFP response vs DMSO in assay [1] is 98.5% (inactive); in assay [1] (setting [6]), 99.5%; in assay [1] (setting [7]), 98.4%; in assay [3], 106% (inactive). Also, the GFP response relative to DMSO in assay [2] is 97.7% (inactive); in assay [2] (setting [8]), 102%; in assay [2] (setting [9]), 97.4%. The GFP response, % of DMSO in assay [4] was 100% (inactive); in assay [5], 101% (inactive); in assay [5] (setting [6]), 101%; in assay [5] (setting [7]), 100%.
In the case of `O=C(COC(=O)CCc1nc2ccccc2s1)Nc1nc(-c2ccccc2)cs1`, the GFP response vs DMSO in assay [1] is 101% (inactive); in assay [1] (setting [6]) it was 100%; in assay [1] (setting [7]) it was 100%; in assay [3] it was 100% (inactive). The GFP response relative to DMSO is 96.2% (inactive) in assay [2], 98.7% in assay [2] (setting [8]) and 97.2% in assay [2] (setting [9]). Moreover, the GFP response, % of DMSO was 101% (inactive) in assay [4], 102% (inactive) in assay [5], 98.1% in assay [5] (setting [6]) and 103% in assay [5] (setting [7]).
On to `O=C1C(CSCc2ccccc2)NC(=S)N1c1ccccc1` (centres undefined), for which the GFP response vs DMSO in assay [1] was 102% (inactive); in assay [1] (setting [6]), 102%; in assay [1] (setting [7]) it was 101%; in assay [3], 98.8% (inactive). The GFP response relative to DMSO was 122% (inactive) in assay [2], 120% in assay [2] (setting [8]) and 128% in assay [2] (setting [9]). Also, the GFP response, % of DMSO is 98.1% (inactive) in assay [4], 99.7% (inactive) in assay [5], 102% in assay [5] (setting [6]) and 94.7% in assay [5] (setting [7]).
With `Cc1cc(C)c(S(=O)(=O)ON2C(=O)c3ccccc3C2=O)cc1C`, the GFP response vs DMSO in assay [1] was 88.4% (inactive); in assay [1] (setting [6]), 90.8%; in assay [1] (setting [7]) it was 76.7%; in assay [3] it was 114% (inactive). For the same molecule, the values for the GFP response relative to DMSO in assay [2], in assay [2] (setting [8]) and in assay [2] (setting [9]) were 255% (active), 209% and 252%, respectively. In addition, the GFP response, % of DMSO in assay [4] was 97.5% (inactive); in assay [5] it was 102% (inactive); in assay [5] (setting [6]), 98.3%; in assay [5] (setting [7]), 71.1%.
Turning to `COc1ccc(-c2ccc(S(=O)(=O)N3CCOCC3)cc2)cc1`, the GFP response vs DMSO in assay [1] was 95.4% (inactive); in assay [1] (setting [6]), 93.9%; in assay [1] (setting [7]) it was 95.7%; in assay [3], 99% (inactive). The GFP response relative to DMSO in assay [2] was 107% (inactive); in assay [2] (setting [8]), 106%; in assay [2] (setting [9]), 107%. Further, the GFP response, % of DMSO in assay [4] is 100% (inactive); in assay [5] it was 100% (inactive); in assay [5] (setting [6]) it was 97.4%; in assay [5] (setting [7]), 102%.
On to `COc1cc(NC(=O)c2oc3ccccc3c2C)ccc1NC(=O)c1ccco1`, for which the GFP response vs DMSO in assay [1] was 98% (inactive); in assay [1] (setting [6]), 97.8%; in assay [1] (setting [7]), 98.4%; in assay [3], 110% (inactive). The GFP response relative to DMSO in assay [2] is 97.7% (inactive); in assay [2] (setting [8]) it was 99%; in assay [2] (setting [9]) it was 100%. Moreover, the GFP response, % of DMSO is 102% (inactive) in assay [4], 98.6% (inactive) in assay [5], 97.6% in assay [5] (setting [6]) and 99.3% in assay [5] (setting [7]).
Turning to `O=[N+]([O-])c1ccc(SCCc2ccncc2)cc1`, the GFP response vs DMSO in assay [1] was 94.8% (inactive); in assay [1] (setting [6]), 97.4%; in assay [1] (setting [7]), 95.4%; in assay [3], 96.2% (inactive). Moreover, the GFP response relative to DMSO in assay [2] was 99.2% (inactive); in assay [2] (setting [8]), 99.2%; in assay [2] (setting [9]), 98.3%. For the same molecule, the GFP response, % of DMSO in assay [4] was 98.7% (inactive); in assay [5], 99.7% (inactive); in assay [5] (setting [6]), 101%; in assay [5] (setting [7]) it was 101%.
As for `COc1cc(NC(=O)c2cccc(F)c2)ccc1NC(=O)c1cc2ccccc2o1`, the GFP response vs DMSO is 97.8% (inactive) in assay [1], 98.3% in assay [1] (setting [6]), 97.6% in assay [1] (setting [7]) and 102% (inactive) in assay [3]. Further, the GFP response relative to DMSO in assay [2] is 98.8% (inactive); in assay [2] (setting [8]) it was 99.3%; in assay [2] (setting [9]) it was 97.5%. Further, the GFP response, % of DMSO in assay [4] is 101% (inactive); in assay [5], 97.8% (inactive); in assay [5] (setting [6]), 98.3%; in assay [5] (setting [7]), 95.6%.
With `COc1ccccc1-c1nnc(NC(=O)c2ccc3c(c2)OCO3)s1`, the GFP response vs DMSO was 106% (inactive) in assay [1], 104% in assay [1] (setting [6]), 108% in assay [1] (setting [7]) and 97.8% (inactive) in assay [3]. Further, the figures for the GFP response relative to DMSO in assay [2], in assay [2] (setting [8]) and in assay [2] (setting [9]) were 85.4% (inactive), 84.8% and 89%, respectively. Also, the GFP response, % of DMSO is 98.5% (inactive) in assay [4], 100% (inactive) in assay [5], 101% in assay [5] (setting [6]) and 99.8% in assay [5] (setting [7]).
With `O=C(c1ccc([N+](=O)[O-])o1)N1CCN(c2nc3ccc(F)cc3s2)CC1`, the GFP response vs DMSO in assay [1] was 99.8% (inactive); in assay [1] (setting [6]) it was 100%; in assay [1] (setting [7]), 98.4%; in assay [3], 105% (inactive). For the same molecule, the values for the GFP response relative to DMSO in assay [2], in assay [2] (setting [8]) and in assay [2] (setting [9]) were 111% (inactive), 109% and 115%, respectively. Besides, the GFP response, % of DMSO in assay [4] was 87.7% (inactive); in assay [5], 101% (inactive); in assay [5] (setting [6]), 103%; in assay [5] (setting [7]), 96.1%.
